Published values collected from several papers.
Protocols differ between the studies behind these lines.
Read-out: metabolic stability
Host: human

The microsomal CLint of `O=c1ccc2cc(O)ccc2o1` is reported as 22 µL/min/mg (liver microsomes).
For `CC[N+]1(C)CCN(c2ccc(NC(=O)c3cccc(C)n3)cc2)CC1`, the microsomal CLint was less than 3 µL/min/mg (liver microsomes).
`C[C@]1(C(=O)[C@H](Cc2ccccc2)NC(=O)[C@@H]2COCCCCCC(=O)N3C[C@H](F)C[C@H]3C(=O)N2)CO1` gave a scaled CLint of 93.1 mL/min/kg (liver microsomes; 2 µM, 1 h).
`CCC(CC)COC(=O)[C@H](C)N[P@](=O)(OC[C@@H]1C[C@@H](O)[C@H](n2cnc3c(N)nc(F)nc32)O1)Oc1ccccc1` has a microsomal CLint of 1230 µL/min/mg (liver microsomes; 1 µM).
`O=c1ccc2ccc(O)cc2o1` has a hepatocyte CLint of 56 µL/min/10⁶ cells (hepatocytes; 1 µM).
`Cn1nc2c(=O)n(C3CC3)ncc2c1[C@](N)(c1ccc(C(F)(F)F)c(Cl)c1)C1CC1` has a hepatocyte CLint of less than 0.5 µL/min/10⁶ cells (hepatocytes; 0.5 µM, pH 7.4).
`NC(=O)N1c2ccccc2C=Cc2ccccc21` has a microsomal CLint of less than 3 µL/min/mg (liver microsomes; 1 µM).
`C[C@]1(C(=O)[C@H](CC2=CCCC2)NC(=O)[C@@H]2COCCCCCC(=O)N3C[C@H](F)C[C@H]3C(=O)N2)CO1` has a scaled CLint of 150 mL/min/kg (liver microsomes; 2 µM, 1 h).
`O=C(O)Cc1ccccc1Nc1c(Cl)cccc1Cl` has a hepatocyte CLint of 98.2 µL/min/10⁶ cells (hepatocytes; 0.5 µM, pH 7.4).
With `CCC(CC)COC(=O)[C@H](C)N[P@@](=O)(OC[C@@H]1C[C@@H](O)[C@H](n2cnc3c(N)ncnc32)O1)Oc1ccccc1` the microsomal CLint was 2610 µL/min/mg (liver microsomes; 1 µM).
`O=C(O)Cc1ccccc1Nc1c(Cl)cccc1Cl` gave a scaled CLint of 174 mL/min/kg (liver microsomes).
`CC(C)C[C@H](NC(=O)[C@@H]1COCCCCCC(=O)N2C[C@H](F)C[C@H]2C(=O)N1)C(=O)[C@@]1(C)CO1` has a scaled CLint of 32.4 mL/min/kg (liver microsomes; 2 µM, 1 h).
`Cn1nc2c(=O)n(C3CC3)cnc2c1[C@](O)(c1cnc(C(F)(F)F)c(Cl)c1)C(F)(F)F` gave a hepatocyte CLint of 0.5 µL/min/10⁶ cells (hepatocytes; 0.5 µM, pH 7.4).
The scaled CLint of `CCN(CCN)c1ccc(Nc2cc(NC3CC3)n3ncc(C#N)c3n2)cc1-n1cnnc1` is reported as less than 6.8 mL/min/kg (liver microsomes).
With `CCOc1ccc(NC(C)=O)cc1` the microsomal CLint was 20.7 µL/min/mg (liver microsomes).
The hepatocyte CLint of `Cn1nc2c(=O)n(C3CC3)ncc2c1[C@](O)(c1cnc(C(F)(F)F)c(Cl)c1)C(F)(F)F` is reported as less than 0.5 µL/min/10⁶ cells (hepatocytes; 0.5 µM, pH 7.4).
`O=c1ccc2ccc(O)cc2o1` gave a scaled CLint of 939 mL/min/kg (liver microsomes).
`Cn1c(=O)c2c(ncn2C)n(C)c1=O` has a hepatocyte CLint of 1.85 µL/min/10⁶ cells (hepatocytes; 0.5 µM, pH 7.4).
For `CC(C)C[C@H](NC(=O)[C@@H]1COCCCCCC(=O)NCC(=O)N2CCC[C@H]2C(=O)N1)C(=O)[C@@]1(C)CO1`, the scaled CLint was 22.5 mL/min/kg (liver microsomes; 2 µM, 1 h).
